One series deals with Plasma. Kind of series: Inhibition of PAF-induced platelet aggregation in rabbit platelet-rich plasma. Particulars: Oryctolagus cuniculus; call rule not given here. The class given is functional. In a few lines:
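Rabbit platelet-rich plasma was prepared from New Zealand rabbit auricular-artery blood collected in 3.8% citrate (pH 7.4) and spun 15 min at 1200 rpm. Antagonists in EtOH (10⁻² to 10⁻⁷ M) were added to stirred PRP for 2 min, then challenged with 2.5 nM PAF. Aggregation was followed by light transmission against a PAF-alone control. IC50 was taken from dose–response curves (five or six determinations).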

Series [1] concerns Human immunodeficiency virus 1. Kind of series: Antiviral activity against HIV1 BAL in human MDM cells. The class given is functional, organism-based. Particulars: Human immunodeficiency virus 1, BAL. In a few lines: (§1)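 Monocyte-derived macrophages were infected with the macrophage-tropic HIV-1/Ba-L strain. HIV-1 replication was read as reverse transcriptase activity in culture supernatants. Values come from a single measurement.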

The nature of series [2]: Cytotoxicity against human MDM cells by neutral red staining. Type of series: cell-based. Put shortly:
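Fifty percent cytotoxic concentration in monocyte-derived macrophages, assessed by neutral red staining.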

Series [3] is described as follows: Cytotoxicity against human MDM cells by neutral red staining at 10 uM. Type of series: cell-based.
A short description of series [4]: Cytotoxicity against human MDM cells by neutral red staining at 1 uM. Type of series: cell-based.
The species named for the next series is Mus musculus. Nature of the series: Blood-brain transfer coefficient in OF1 mouse by in situ brain perfusion method. The class given is ADME, organism-based. Particulars: in vivo. Put shortly: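 In situ brain perfusion in anaesthetized mice (ip xylazine 8 mg/kg, ketamine 140 mg/kg) through a right common carotid catheter. Perfusate was bicarbonate-buffered saline with 9 mM D-glucose, gassed 95% O2/5% CO2, pH 7.4, 37 °C, carrying [³H]tracer at 0.3–0.4 μCi/mL, with [¹⁴C]sucrose as vascular marker. Brain distribution volume was computed from right-hemisphere radioactivity; five animals.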

Series [5] relates to Human immunodeficiency virus 1. Kind of series: Inhibition of HIV1 BAL replication in MDM cells assessed by measuring reverse transcriptase at 100 uM. Particulars: Human immunodeficiency virus 1, BAL. The class given is functional. Put shortly: as §1
The nature of series [6]: Partition coefficient, log P of the compound. The class given is physicochemical. Particulars: octanol/water.
Series [7] deals with Rattus norvegicus. Nature of the series: AUC in Sprague-Dawley rat at 100 mg/kg, iv normalized to 1 mg/kg. The class given is ADME, organism-based, Plasma. Particulars: in vivo. Put shortly:
(§2)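 Single dose given to male Sprague–Dawley rats, three animals. Each animal received 100 mg/kg iv and 500 mg/kg orally. Plasma Cmax, t1/2, AUC and oral bioavailability were determined, and all parameters were normalized to a 1 mg/kg dose so the two routes could be compared.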

Series [8] is described as follows: Half life in Sprague-Dawley rat at 100 mg/kg, iv normalized to 1 mg/kg. The class given is ADME, organism-based. Particulars: in vivo. Put shortly:
as §2

For series [9], the system named is Rattus norvegicus. Nature of the series: AUC in Sprague-Dawley rat at 500 mg/kg, po normalized to 1 mg/kg. Type of series: ADME, organism-based, Plasma. Particulars: in vivo. Put shortly: as §2
Series [10] in a line: Half life in Sprague-Dawley rat at 500 mg/kg, po normalized to 1 mg/kg. The class given is ADME, organism-based. Particulars: in vivo. Put shortly: as §2
Series [11] relates to Rattus norvegicus. Kind of series: Cmax in Sprague-Dawley rat at 500 mg/kg, po normalized to 1 mg/kg. Particulars: in vivo. The class given is ADME, organism-based. Further details: dose 500 mg/kg, route oral. Put shortly: as §2
A short description of series [12]: Bioavailability in Sprague-Dawley rat at 500 mg/kg, po normalized to 1 mg/kg. Particulars: in vivo. The class given is ADME, organism-based. In a few lines:
as §2

Series [13] deals with Rattus norvegicus. Nature of the series: Cmax in Sprague-Dawley rat at 100 mg/kg, iv normalized to 1 mg/kg. Particulars: in vivo. Type of series: ADME, organism-based. Details: dose 100 mg/kg, route intravenous. Put shortly:
as §2

On to `CCCCNC(=O)OCC1CN(C(=O)c2cc(OC)c(OC)c(OC)c2)CCN1C(=O)c1cc(OC)c(OC)c(OC)c1` (stereo not drawn), for which the IC50 is 0.67 µM in the series with Plasma and 10 µM in series [1]. In [2], this molecule showed a CC50 above 100 µM.
The matching figures for `CCCN(CCC)C(=O)NCC1CN(C(=O)c2cc(OC)c(OC)c(OC)c2)CCN1C(=O)c1cc(OC)c(OC)c(OC)c1` (stereo not drawn): above 10 µM, above 10 µM and above 100 µM.
As to `CCN(CC)C(=O)NCC1CN(C(=O)c2cc(OC)c(OC)c(OC)c2)CCN1C(=O)c1cc(OC)c(OC)c(OC)c1` (stereo not drawn), the IC50 in the series on Plasma is above 10 µM; in [1], 40 µM. This molecule came in with a CC50 in [2] above 100 µM.
In the series on Plasma, `CCN(CC)C(=S)OCC1CN(C(=O)c2cc(OC)c(OC)c(OC)c2)CCN1C(=O)c1cc(OC)c(OC)c(OC)c1` (stereo not drawn) registered an IC50 above 5 µM. For the same molecule, the Activity result in [3] is reported as “Toxic”; in series [4] it was “Not Active”. This molecule also showed a CC50 in series [2] above 1 µM.
`[3H]COc1c(OC)cc(C(=O)N2CCN(C(=O)c3cc(OC)c(OC)c(OC)c3)C(COC(=O)N(CC)CC)C2)cc1OC` (stereo not drawn): the Kin in the series listed under Mus musculus was 1.02 µL/s/g.
On to `CCCCCCNC(=O)NCC1CN(C(=O)c2cc(OC)c(OC)c(OC)c2)CCN1C(=O)c1cc(OC)c(OC)c(OC)c1` (stereo not drawn), for which the IC50 with Plasma is above 10 µM; in series [1], 1 µM. Besides, the CC50 in [2] is above 100 µM.
Regarding `COc1cc(C(=O)N2CCN(C(=O)c3cc(OC)c(OC)c(OC)c3)C(COC(=S)N(C)C)C2)cc(OC)c1OC` (stereo not drawn), testing at 100 µM in [5] gave an inhibition of 76%. The molecule also displayed an IC50 in the series on Plasma of 1.6 µM. Further, the CC50 in series [2] was above 100 µM.
On to `CCC(=O)OCC1CN(C(=O)c2cc(OC)c(OC)c(OC)c2)CCN1C(=O)c1cc(OC)c(OC)c(OC)c1` (stereo not drawn), for which the IC50 was 0.158 µM in the series on Plasma and above 100 µM in series [1]. In series [2], this molecule returned a CC50 above 100 µM.
In series [6], `CCN(CC)C(=O)OCC1CN(C(=O)c2cc(OC)c(OC)c(OC)c2)CCN1C(=O)c1cc(OC)c(OC)c(OC)c1` (stereo not drawn) [PMS-601] had a logP of 0.8. The AUC stood at 1828 ng·h/mL in the series on Rattus norvegicus [7] and 177 ng·h/mL in the series with Rattus norvegicus [9]. For the same molecule, the IC50 was determined as 8 µM in the series on Plasma and 11 µM in series [1]. For the same molecule, the figures for the half-life in series [8] and in [10] were 2.14 h and 2.29 h, respectively. In addition, the CC50 in series [2] was above 1000 µM. Moreover, the Cmax in the series with Rattus norvegicus [11] stood at 33 ng/mL; in the series on Rattus norvegicus [13] it was 861 ng/mL. This molecule gave a bioavailability in series [12] of 10.9%.
`COc1cc(C(=O)N2CCN(C(=O)c3cc(OC)c(OC)c(OC)c3)C(CNC(=O)Nc3c(C)cccc3C)C2)cc(OC)c1OC` (stereo not drawn): the IC50 with Plasma was above 10 µM; in series [1] it was 32 µM. Moreover, the CC50 in series [2] was above 100 µM.
With `CCCN(CCC)C(=O)OCC1CN(C(=O)c2cc(OC)c(OC)c(OC)c2)CCN1C(=O)c1cc(OC)c(OC)c(OC)c1` (stereo not drawn), 100 µM produced 66% inhibition in [5]. In addition, the IC50 in the series with Plasma came out at 0.37 µM. The CC50 in series [2] was above 100 µM.
Take `COc1cc(C(=O)N2CCN(C(=O)c3cc(OC)c(OC)c(OC)c3)C(CNC(=O)OC(C)C)C2)cc(OC)c1OC` (stereo not drawn): the IC50 worked out at 5 µM in the series on Plasma and 25 µM in series [1]. In addition, the CC50 in [2] was above 100 µM.

(Values after ChEMBL document CHEMBL1149263, “Structure-activity relationships in platelet-activating factor. 12. Synthesis and biological evaluation of platelet-activating factor antagonists with anti-HIV-1 activity” (J Med Chem, 2004).)
